# Experimental data as given in BindingDB's records for doi:10.1016/s0960-894x(03)00033-7 (Astrazeneca R&D, 2003).
# Tests used:
# [1] = molecular target: Delta-type opioid receptor (Homo sapiens, UniProt P41143); assay: ChEBML_145338
# Source text: Inhibition of [125I]deltorphin binding to human delta opioid receptor from membranes of HEK293 cells
# Mu-type opioid receptor = Mu-type opioid receptor (Homo sapiens, UniProt P35372); assay: Inhibition of [125I]Enkephalin binding to human mu opioid receptor from membranes of HEK293 cells
# Mu-type opioid receptor, sequence (P35372 whole entry): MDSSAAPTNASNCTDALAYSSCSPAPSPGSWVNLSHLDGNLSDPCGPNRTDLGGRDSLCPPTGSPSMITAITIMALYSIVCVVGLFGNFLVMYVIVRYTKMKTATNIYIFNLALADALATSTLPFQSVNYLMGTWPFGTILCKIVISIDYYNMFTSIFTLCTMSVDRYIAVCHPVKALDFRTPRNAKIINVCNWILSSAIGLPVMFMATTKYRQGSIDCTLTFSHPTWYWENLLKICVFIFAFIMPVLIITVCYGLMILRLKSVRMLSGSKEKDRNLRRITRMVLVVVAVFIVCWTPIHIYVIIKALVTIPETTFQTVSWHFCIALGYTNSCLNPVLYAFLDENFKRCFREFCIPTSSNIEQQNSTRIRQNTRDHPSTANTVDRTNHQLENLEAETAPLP
# How it was run: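 Filter binding on membranes of HEK293 cells overexpressing human mu opioid receptor, measuring displacement of [125I]-Enkephalin. IC50 came from full dose–response curves on purified material, in single determinations.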
# Delta-type opioid receptor, sequence (P41143 whole entry): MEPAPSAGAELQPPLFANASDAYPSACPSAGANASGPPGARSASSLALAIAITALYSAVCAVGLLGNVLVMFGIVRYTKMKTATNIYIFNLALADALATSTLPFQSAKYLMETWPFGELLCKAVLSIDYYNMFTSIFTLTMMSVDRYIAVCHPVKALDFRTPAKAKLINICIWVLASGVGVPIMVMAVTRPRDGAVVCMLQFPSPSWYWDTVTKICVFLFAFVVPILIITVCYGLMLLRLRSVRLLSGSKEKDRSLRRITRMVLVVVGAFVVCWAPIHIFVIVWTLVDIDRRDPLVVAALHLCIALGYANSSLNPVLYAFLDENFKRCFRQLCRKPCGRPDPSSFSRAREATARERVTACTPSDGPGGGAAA
smiles,measurement,setting,value
O=c1c(-c2ccccc2)cccn1C(CN1CCCC1)c1ccccc1 (configuration not stated) [3-Phenyl-1-(1-phenyl-2-pyrrolidin-1-yl-ethyl)-1H-pyridin-2-one],IC50,[1],> 10 µM
same,IC50,Mu-type opioid receptor,> 10 µM
